Calls of active or inactive are those of the source. No cut-off for these calls is given here.
Assays:
Mus musculus [1] = assay: Anticonvulsant activity in Albino Swiss CD1 mouse at 100 mg/kg, ip after 2 hrs by subcutaneous pentylenetetrazole test; type: functional, organism-based; parameters: dose 100 mg/kg
Outline: (§1)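 Male CD-1 mice, 16–26 g, in groups of 4, each mouse used once, were given 100 mg/kg ip (0.1 mL/10 g, methylcellulose vehicle). MES used 25 mA, 500 V, 50 Hz delivered by ear electrodes for 0.2 s, and absence of hindlimb tonic extension counted as protection. In scPTZ, mice without clonic convulsions over 30 min of observation counted as protected. Both tests were run 0.5 h or 2 h after dosing.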

Mus musculus [2] = assay: Neurological toxicity in Albino Swiss CD1 mouse at 100 mg/kg, ip after 2 hrs by rotarod test; type: organism-based; parameters: dose 100 mg/kg, route intraperitoneal; conditions: in vivo
Outline: (§2)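 Mice were trained on a 2 cm rod for 3 min, with unlimited trials, at least 24 h before testing. Each was then dosed ip at 100 mg/kg and tested at 10 rpm 0.5 h or 2 h later, in groups of 4. Failure to stay on the rod for at least 1 min indicated neurotoxicity.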

Mus musculus [3] = assay: Anticonvulsant activity in Albino Swiss CD1 mouse at 100 mg/kg, ip after 2 hrs by maximal electroshock test; type: functional, organism-based; parameters: dose 100 mg/kg; outline: as §1
Mus musculus [4] = assay: Anticonvulsant activity in Albino Swiss CD1 mouse at 100 mg/kg, ip after 0.5 hrs by maximal electroshock test; type: functional, organism-based; parameters: dose 100 mg/kg; outline: as §1
Mus musculus [5] = assay: Anticonvulsant activity in Albino Swiss CD1 mouse at 100 mg/kg, ip after 0.5 hrs by subcutaneous pentylenetetrazole test; type: functional, organism-based; parameters: dose 100 mg/kg; outline: as §1
Mus musculus [6] = assay: Neurological toxicity in Albino Swiss CD1 mouse at 100 mg/kg, ip after 0.5 hrs by rotarod test; type: organism-based; parameters: dose 100 mg/kg, route intraperitoneal; conditions: in vivo; outline: as §2
Mus musculus [7] = assay: Anticonvulsant activity in intraperitoneally dosed Albino Swiss CD1 mouse after 2 hrs by subcutaneous pentylenetetrazole test; type: functional
Outline: (§3)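 Male CD-1 mice were dosed ip (0.1 mL/10 g, methylcellulose vehicle), at least four dose groups of 6 mice each. Protection in MES meant no hindlimb tonic extension after a 25 mA, 50 Hz, 0.2 s ear-electrode shock. Protection in scPTZ meant no clonus over 30 min.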

Mus musculus [8] = assay: Anticonvulsant activity in intraperitoneally dosed Albino Swiss CD1 mouse by subcutaneous pentylenetetrazole test; type: functional; outline: as §3
Mus musculus [9] = species: Mus musculus; assay: Protective index, ratio of neurotoxic TD50 in Albino Swiss CD1 mouse by rotarod test to anticonvulsant ED50 in Albino Swiss CD1 mouse by maximal electroshock test
Outline: (§4)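 The protective index is the rotarod TD50 divided by the MES or scPTZ ED50. Each value came from ip dosing in male CD-1 mice with probit analysis, and the reference drugs were tested under the same conditions.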

Mus musculus [10] = assay: Anticonvulsant activity in intraperitoneally dosed Albino Swiss CD1 mouse after 0.5 hrs by maximal electroshock test; type: functional; outline: as §3
[11] = Neurological toxicity in intraperitoneally dosed Albino Swiss CD1 mouse by rotarod test; type: organism-based; conditions: in vivo, ip
Outline: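 Mice trained on the rotarod were given various ip doses, four groups in all, and tested at 10 rpm. Failure to stay on the rod for at least 1 min indicated neurotoxicity.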

Mus musculus [12] = assay: Anticonvulsant activity in intraperitoneally dosed Albino Swiss CD1 mouse assessed as time to peak effect after 2 hrs by subcutaneous pentylenetetrazole test; type: functional
Mus musculus [13] = assay: Anticonvulsant activity in intraperitoneally dosed Albino Swiss CD1 mouse assessed as time to peak effect by maximal electroshock test; type: functional
Mus musculus [14] = assay: Anticonvulsant activity in intraperitoneally dosed Albino Swiss CD1 mouse by maximal electroshock test; type: functional; conditions: Albino Swiss CD1, ip; outline: as §3
Mus musculus [15] = assay: Protective index, ratio of neurotoxic TD50 in Albino Swiss CD1 mouse by rotarod test to anticonvulsant ED50 in Albino Swiss CD1 mouse by subcutaneous pentylenetetrazole test; outline: as §4
Mus musculus [16] = assay: Anticonvulsant activity in intraperitoneally dosed Albino Swiss CD1 mouse after 0.5 hrs by subcutaneous pentylenetetrazole test; type: functional; outline: as §3

Compound | Activity (Mus musculus [1]) | Activity (Mus musculus [2]) | Activity (Mus musculus [3]) | Activity (Mus musculus [4]) | Activity (Mus musculus [5]) | Activity (Mus musculus [6]) | MED50 (Mus musculus [7]) [mg/kg] | ED50 (Mus musculus [8]) [mg/kg] | Ratio TD50/ED50 (Mus musculus [9]) | MED50 (Mus musculus [10]) [mg/kg] | TD50 [11] [mg/kg] | Time (Mus musculus [12]) [h] | Time (Mus musculus [13]) [h] | ED50 (Mus musculus [14]) [mg/kg] | Ratio TD50/ED50 (Mus musculus [15]) | MED50 (Mus musculus [16]) [mg/kg]
CC(C(=O)NCc1ccc(F)cc1)N1C(=O)CCC1=O (racemic) | inactive | Non-toxic | inactive | inactive | inactive | Non-toxic |  |  |  |  |  |  |  |  |  | 
CC(C(=O)NCc1ccc(C(F)(F)F)cc1)N1C(=O)CCC1=O (racemic) |  | Non-toxic | inactive |  | inactive | Non-toxic | 100 | 54.5 | 1.78 | 100 | 143 | 2 | 0.5 | 80 | 2.62 | 
CCC(C(=O)NCc1ccccc1)N1C(=O)CCC1=O (racemic) | inactive | Non-toxic | inactive |  |  | Non-toxic |  | 90.3 | 4.26 | 100 | 312 | 0.5 | 0.5 | 73.3 | 3.46 | 100
CCC(C(=O)NCc1ccccc1Cl)N1C(=O)CCC1=O (racemic) |  | Non-toxic | inactive |  |  | Non-toxic | 100 | 76.4 | 3.7 | 100 | 418 | 0.5 | 0.5 | 113 | 5.47 | 100
CCC(C(=O)NCc1cccc(Cl)c1)N1C(=O)CCC1=O (racemic) | inactive | Non-toxic | inactive |  |  | Non-toxic |  | 78.8 | 1.12 | 100 | 180 | 0.5 | 0.5 | 96.5 | 2.28 | 100
CCC(C(=O)NCc1ccc(Cl)cc1)N1C(=O)CCC1=O (racemic) |  | Non-toxic | inactive |  |  | Non-toxic | 100 | 50.8 | 1.83 | 100 | 174 | 0.5 | 0.5 | 95.3 | 3.43 | 100
CCC(C(=O)NCc1ccccc1F)N1C(=O)CCC1=O (racemic) |  | Non-toxic | inactive | inactive |  | Non-toxic | 100 | 65.7 |  |  | 346 | 0.5 | 0.5 |  | 5.27 | 100
CCC(C(=O)NCc1ccc(F)cc1)N1C(=O)CCC1=O (racemic) | inactive | Non-toxic | inactive | inactive |  | Non-toxic |  | 83.4 |  |  | 268 | 0.5 | 0.5 |  | 3.22 | 100
CCC(C(=O)NCc1ccccc1C(F)(F)F)N1C(=O)CCC1=O (racemic) |  | Non-toxic | inactive | inactive | inactive | Non-toxic | 100 |  |  |  |  | 0.5 | 0.5 | > 150 |  | 
CCC(C(=O)NCc1cccc(C(F)(F)F)c1)N1C(=O)CCC1=O (racemic) | inactive | Non-toxic | inactive | inactive |  | Non-toxic |  | 77.4 |  |  | 163 | 0.5 | 0.5 |  | 2.12 | 100
CCC(C(=O)NCc1ccc(C(F)(F)F)cc1)N1C(=O)CCC1=O (racemic) | inactive | Non-toxic | inactive |  |  | Non-toxic |  | 80.4 | 1.62 | 100 | 112 | 0.5 | 0.5 | 69.4 | 1.4 | 100
CCC(C(=O)NCC1CCCCC1)N1C(=O)CCC1=O (racemic) | inactive | Non-toxic | inactive | inactive | inactive | Non-toxic |  |  |  |  |  |  |  |  |  | 
CC1CC(=O)N(C(C)C(=O)NCc2ccccc2)C1=O (racemic) | inactive | Non-toxic | inactive |  |  | Non-toxic |  | 78.3 | 3.34 | 100 | 355 | 0.5 | 0.5 | 106 | 4.54 | 100
CC1CC(=O)N(C(C)C(=O)NCc2ccc(Cl)cc2)C1=O (racemic) | inactive | Non-toxic | inactive | inactive | inactive | Non-toxic |  |  |  |  |  |  |  |  |  | 
CC1CC(=O)N(C(C)C(=O)NCc2ccc(F)cc2)C1=O (racemic) | inactive | Non-toxic | inactive | inactive | inactive | Non-toxic |  |  |  |  |  |  |  |  |  | 
CC1CC(=O)N(C(C)C(=O)NCc2ccccc2C(F)(F)F)C1=O (racemic) | inactive | Non-toxic | inactive | inactive | inactive | Non-toxic |  |  |  |  |  |  |  |  |  | 
CC1CC(=O)N(C(C)C(=O)NCc2cccc(C(F)(F)F)c2)C1=O (racemic) | inactive | Non-toxic | inactive | inactive | inactive | Non-toxic |  |  |  |  |  |  |  |  |  | 
CC(C(=O)NCc1ccccc1)N1C(=O)CCC1=O (racemic) | inactive | Non-toxic | inactive |  |  | Non-toxic |  |  |  | 100 |  | 0.5 | 0.5 |  |  | 100
CC(C(=O)NCc1ccc(Cl)cc1)N1C(=O)CCC1=O (racemic) | inactive | Non-toxic | inactive |  |  | Non-toxic |  | 43.6 | 2.48 | 100 | 228 | 0.5 | 0.5 | 91.8 | 5.23 | 100
CC(C(=O)NCc1ccccc1C(F)(F)F)N1C(=O)CCC1=O (racemic) | inactive | Non-toxic | inactive | inactive | inactive | Non-toxic |  |  |  |  |  |  |  |  |  | 
NC(=O)N1c2ccccc2C=Cc2ccccc21 [CARBAMAZEPINE] |  |  |  |  |  |  |  | > 100 | 3.47 |  | 49.3 | 0.5 | 0.5 | 14.2 |  | 
COC[C@@H](NC(C)=O)C(=O)NCc1ccccc1 [LACOSAMIDE] |  |  |  |  |  |  |  | > 500 |  |  |  | 0.5 | 0.5 | 9.24 |  | 

— ChEMBL document CHEMBL3400073, “Design, synthesis and biological evaluation of new hybrid anticonvulsants derived from N-benzyl-2-(2,5-dioxopyrrolidin-1-yl)propanamide and 2-(2,5-dioxopyrrolidin-1-yl)butanamide derivatives” (Bioorg Med Chem, 2015)
